Source: ChEMBL document CHEMBL1144703, “Identification of novel ligands for the RNA pseudoknot that regulate -1 ribosomal frameshifting” (Bioorg Med Chem, 2008)
Calls of active or inactive are those of the source. The rule behind the calls is not given here.

Columns and labels:
[1] = Activity at synthetic biotin-RNA pseudoknot assessed as increase in -1 ribosomal frameshifting efficiency at 250 uM by rabbit reticulocyte based transcription/translation-coupled assay
Procedure, shortened: (§1)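 Biotin-pseudoknot template ligated into dual luciferase vector (XhoI/SpeI). Coupled transcription/translation in rabbit reticulocyte lysate with compounds at 250 μM in DMSO; DMSO control. Frameshift efficiency from SDS–PAGE band quantification (100 vs 40 kDa, PhosphorImager) or dual luciferase firefly/Renilla ratio, 10 s reads; fold change = efficiency with compound / without; triplicate runs.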

[2] = Activity at synthetic biotin-RNA pseudoknot assessed as increase in -1 ribosomal frameshifting efficiency at 250 uM by dual luciferase assay; procedure, shortened: as §1
[3] = Activity at synthetic biotin-RNA pseudoknot assessed as increase in -1 ribosomal frameshifting efficiency by rabbit reticulocyte based transcription/translation-coupled assay
Procedure, shortened: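 Concentration series 25 nM to 250 μM in rabbit reticulocyte TNT-coupled assay with biotin-pseudoknot template; biotin at 250 μM as comparator. Frameshifting % from SDS–PAGE autoradiogram, frameshift (100 kDa) vs non-frameshift (40 kDa) protein.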

HEK293 = experiment: Activity at synthetic biotin-RNA pseudoknot assessed as increase in -1 ribosomal frameshifting efficiency in human HEK293 cells at 250 uM by transcription/translation-coupled assay; assay type: cell-based
Procedure, shortened: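 HEK 293 in DMEM, 10% FBS, 1% pen-strep, seeded to 40% confluence, transfected with biotin-pseudoknot dual luciferase construct (50 ng DNA, JetPEI) for 18 h, then compound in DMSO added for a further 18 h. Passive lysis 30 min at room temperature, protein normalised by Bradford (50 μg), firefly/Renilla luciferase ratio read.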

[4] = system: Pea enation mosaic virus-1; experiment: Activity at PEMV RNA pseudoknot assessed as increase in -1 ribosomal frameshifting efficiency at 250 uM by dual luciferase based transcription/translation-coupled assay
Procedure, shortened: (§2)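 Template carries PEMV pseudoknot in place of biotin-pseudoknot in dual luciferase vector. In vitro TNT-coupled transcription/translation in rabbit reticulocyte lysate, compounds in DMSO (DMSO control). Read-out by SDS–PAGE autoradiography, frameshift (100 kDa) vs non-frameshift (40 kDa) products quantified by PhosphorImager, or by dual luciferase (firefly then Renilla, 10 s each, ratio); luciferase values mean of triplicates.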

[5] = system: Pea enation mosaic virus-1; experiment: Activity at PEMV RNA pseudoknot assessed as increase in -1 ribosomal frameshifting efficiency at 250 uM by SDS-PAGE based transcription/translation-coupled assay; procedure, shortened: as §2

| Structure (SMILES) | Activity [2] | also measured |
| --- | --- | --- |
| COC(=O)C(CCCCNC(=O)Nc1cc(F)ccc1F)NS(=O)(=O)c1ccc(C)cc1 (stereo unspecified) | 18.1% | Activity [1]: 13.7%; Activity [3]: Dose-dependent effect; Activity (HEK293): 8.05%; Activity [4]: inactive; Activity [5]: 7.6% |
| CCOC(=O)N1CCN(C(=O)Nc2ccccc2SC)CC1 | Active | – |
| CCOC(=O)c1cccc(NC(=O)N2CCCN2C(=O)c2cccnc2SCCCC#N)c1 | Active | – |
| COC(=O)c1cc(NC(=O)NCCSCc2ccccc2)cc(C(=O)OC)c1 | Active | – |

The next lines start with results.

| Activity [2] | Structure (SMILES) | also measured |
| --- | --- | --- |
| Active | CCOC(=O)C(CSCc1ccccc1)NC(=O)Nc1ccc(SC)cc1 (stereo unspecified) | – |
| Active | CSc1ccccc1NC(=O)NCC(=O)OCc1ccccc1 | – |
